Source: ChEMBL document CHEMBL1221325, “Synthesis and ribonuclease A inhibition activity of resorcinol and phloroglucinol derivatives of catechin and epicatechin: Importance of hydroxyl groups” (Bioorg Med Chem, 2010)
Active and inactive are the calls of the source. No cut-off for these calls is given here.

Experiments:
[1] = biological target: Ribonuclease pancreatic (Bos taurus) (UniProt P61823); test: Inhibition of RNase A-mediated degradation of yeast tRNA assessed as residual tRNA band by agarose gel electrophoresis relative to control
Sequence of Ribonuclease pancreatic (Bos taurus) (P61823 whole entry, looked up): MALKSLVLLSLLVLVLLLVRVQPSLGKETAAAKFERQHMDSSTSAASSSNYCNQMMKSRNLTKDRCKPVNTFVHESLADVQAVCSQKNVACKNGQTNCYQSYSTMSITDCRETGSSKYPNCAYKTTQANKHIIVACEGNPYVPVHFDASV

[2] = biological target: Ribonuclease pancreatic (Bos taurus) (UniProt P61823); test: Binding affinity to RNase A by fluorescence quenching
Gallus gallus = organism: Gallus gallus; test: Antiangiogenic activity against angiogenin-induced angiogenesis in chicken eggs at 150 uM for 10 days measured after 48 hrs by CAM assay; format: functional; conditions: Egg
Procedure, shortened: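 Chick embryo chorioallantoic membrane exposed through a small hole drilled in the shell on day 2. 10 µl aliquots of angiogenin, alone or mixed with compound, dried on transparent discs, which were inverted onto the CAM on day 10. Response read after 48 h as density of blood vessel formation against a control set.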

Ratio [1] | Kb [2] [×10⁴ /M] | SMILES | Activity (Gallus gallus)
0.331 |  | Oc1cc(O)c2c(c1)OC(c1ccc(O)c(O)c1)C(O)C2 (stereo not drawn) | 
0.295 |  | Oc1cc(O)c2c(c1)O[C@H](c1ccc(O)c(O)c1)[C@H](O)C2 | 
0.699 | 3.14 | Oc1cc(O)c([C@@H]2c3c(O)cc(O)cc3O[C@H](c3ccc(O)c(O)c3)[C@@H]2O)c(O)c1 | 
0.704 | 6.76 | Oc1cc(O)c([C@H]2c3c(O)cc(O)cc3O[C@H](c3ccc(O)c(O)c3)[C@@H]2O)c(O)c1 | Active
0.71 |  | Nc1ccn([C@@H]2O[C@H](CO)[C@@H](OP(=O)(O)O)[C@H]2O)c(=O)n1 | 
0.612 | 1.37 | Oc1ccc([C@@H]2c3c(O)cc(O)cc3O[C@H](c3ccc(O)c(O)c3)[C@H]2O)c(O)c1 | 
0.659 | 2.42 | Oc1ccc([C@H]2c3c(O)cc(O)cc3O[C@H](c3ccc(O)c(O)c3)[C@@H]2O)c(O)c1 | Active
